Measurements: ChEMBL document CHEMBL4622832, “Synthesis, biological evaluation and molecular modeling study of 2-amino-3,5-disubstituted-pyrazines as Aurora kinases inhibitors” (Bioorg Med Chem, 2020)
The source made the active and inactive calls. The rule behind the calls is not given here.

Legend:
Aurora kinase B [1] = biological target: T1, Aurora kinase B (Homo sapiens, UniProt Q96GD4); assay: Inhibition of Aurora kinase B (unknown origin) incubated for 30 mins by Kinase Glo luminescent assay
T1 sequence (Q96GD4 whole entry): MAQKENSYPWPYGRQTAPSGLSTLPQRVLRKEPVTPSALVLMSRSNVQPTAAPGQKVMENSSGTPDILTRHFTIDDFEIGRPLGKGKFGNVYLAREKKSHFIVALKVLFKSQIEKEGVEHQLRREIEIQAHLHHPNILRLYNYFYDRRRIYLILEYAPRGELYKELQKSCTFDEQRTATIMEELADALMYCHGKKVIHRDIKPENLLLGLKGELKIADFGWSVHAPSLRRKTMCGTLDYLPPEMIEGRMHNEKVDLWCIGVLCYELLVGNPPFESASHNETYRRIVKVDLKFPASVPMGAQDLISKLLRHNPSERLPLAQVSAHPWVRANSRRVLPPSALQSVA

Aurora kinase A = biological target: T2, Aurora kinase A (Homo sapiens, UniProt O14965); assay: Inhibition of Aurora kinase A (unknown origin) incubated for 30 mins by Kinase Glo luminescent assay
T2 sequence (O14965 whole entry): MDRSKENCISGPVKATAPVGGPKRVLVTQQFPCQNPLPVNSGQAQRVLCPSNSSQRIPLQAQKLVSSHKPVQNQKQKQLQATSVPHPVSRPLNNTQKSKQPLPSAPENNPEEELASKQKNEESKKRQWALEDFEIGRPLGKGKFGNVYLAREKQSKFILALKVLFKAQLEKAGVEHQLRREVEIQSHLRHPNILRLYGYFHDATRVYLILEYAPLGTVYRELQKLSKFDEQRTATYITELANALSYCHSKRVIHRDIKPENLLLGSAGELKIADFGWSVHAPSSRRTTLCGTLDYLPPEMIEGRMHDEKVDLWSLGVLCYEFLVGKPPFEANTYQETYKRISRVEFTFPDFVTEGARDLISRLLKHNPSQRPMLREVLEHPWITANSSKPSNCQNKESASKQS

LoVo = assay: Antiproliferative activity against human LoVo cells assessed as cell growth inhibition after 72 hrs by MTT assay; type: functional, cell-based
Method in brief: (§1)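 Cells seeded at 5 × 10^3 cells/well in medium with 10% FBS for 24 h at 37 °C, 5% CO2. Compounds diluted in culture medium to various concentrations, 72 h exposure. MTT (5 mg/mL stock in serum-free medium) for 4 h, formazan dissolved in DMSO, absorbance at 490 nm. IC50 from log plot of percent of control versus concentration; triplicate.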

HepG2 = assay: Antiproliferative activity against human HepG2 cells assessed as cell growth inhibition after 72 hrs by MTT assay; type: functional, cell-based; conditions: HepG2, 72 h; method in brief: as §1
HeLa [2] = assay: Antiproliferative activity against human HeLa cells assessed as cell growth inhibition after 72 hrs by MTT assay; type: functional, cell-based; method in brief: as §1
U-87 MG = assay: Antiproliferative activity against human U87 cells assessed as cell growth inhibition after 72 hrs by MTT assay; type: functional, cell-based, U-87MG ATCC; method in brief: as §1
Aurora kinase B [3] = biological target: T1, Aurora kinase B; assay: Inhibition of Aurora kinase B in human HeLa cells assessed as reduction in phosphorylation at Thr232 residue incubated for 24 hrs by western blot analysis; type: cell-based
Method in brief: (§2)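 HeLa cells treated 24 h at 0, 1, 5 or 10 µM. Lysates quantified by BCA; 20–30 µg protein run on 12% SDS-PAGE, transferred to PVDF. Blocked 2 h in 5% milk/TBST. Primary antibodies (1:500–1:1000) overnight at 4 °C against p-Aurora A Thr288, p-Aurora B Thr232, total Aurora A/B, cyclin B1 and cdc2. Secondary at 1:5000–1:10,000; β-actin loading control.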

[4] = biological target: T3, Aurora kinase A (Homo sapiens) (UniProt O14965); assay: Inhibition of Aurora kinase A in human HeLa cells assessed as reduction in phosphorylation at Thr288 residue incubated for 24 hrs by western blot analysis; type: cell-based; method in brief: as §2
T3 sequence (whole entry): T2 sequence (O14965 whole entry)

HeLa [5] = assay: Induction of cell cycle arrest in human HeLa cells assessed as accumulation in G2/M phase at 1 uM after 24 hrs by propidium iodide staining-based flow cytometric analysis (reference value: 10.5%); type: functional
HeLa [6] = assay: Induction of cell cycle arrest in human HeLa cells assessed as accumulation in G2/M phase at 5 uM after 24 hrs by propidium iodide staining-based flow cytometric analysis (reference value: 10.5%); type: functional
HeLa [7] = assay: Induction of cell cycle arrest in human HeLa cells assessed as accumulation in G2/M phase at 10 uM after 24 hrs by propidium iodide staining-based flow cytometric analysis (reference value: 10.5%); type: functional
HeLa [8] = assay: Induction of cell cycle arrest in human HeLa cells assessed as decrease in cyclin B1 expression level at 1 to 10 uM incubated for 24 hrs by Western blot analysis; type: functional, cell-based; method in brief: as §2
HeLa [9] = assay: Induction of cell cycle arrest in human HeLa cells assessed as decrease in cdc2 expression level at 1 to 10 uM incubated for 24 hrs by Western blot analysis; type: functional, cell-based; method in brief: as §2
HeLa [10] = assay: Induction of cell cycle arrest in human HeLa cells assessed as accumulation in G2/M phase after 24 hrs by propidium iodide staining-based flow cytometric analysis; type: functional
Aurora kinase B [11] = biological target: T1, Aurora kinase B; assay: Inhibition of Aurora B in human B-NHL cells assessed as inhibition of histone H3 phosphorylation on Ser10 by immunoblotting analysis; type: cell-based

| Compound | IC50 (Aurora kinase B [1]) [µM] | IC50 (Aurora kinase A) [µM] | IC50 (LoVo) [µM] | IC50 (HepG2) [µM] | IC50 (HeLa [2]) [µM] | IC50 (U-87 MG) [µM] | further results |
| --- | --- | --- | --- | --- | --- | --- | --- |
| Cn1cc(-c2cnc(N)c(Oc3ccc(C(=O)Nc4ccccc4)cc3)n2)cn1 | 0.164 | 0.22 | 9.21 | 11.6 | 12.3 | 17.7 |  |
| Cc1noc(C)c1-c1cnc(N)c(Oc2ccc(C(=O)Nc3cc(Cl)ccn3)cc2)n1 |  |  | > 100 | > 100 | 37.9 | 70.8 |  |
| Cc1noc(C)c1-c1cnc(N)c(Oc2ccc(C(=O)Nc3ccc(Cl)cc3)cc2)n1 | 0.26 | 0.458 | 1.92 | 14.4 | 2.23 | 15.5 |  |
| Cc1noc(C)c1-c1cnc(N)c(Oc2ccc(C(=O)Nc3ccccc3Cl)cc2)n1 |  |  | > 100 | > 100 | 81.3 | 60.5 |  |
| Cc1noc(C)c1-c1cnc(N)c(Oc2ccc(C(=O)NC3CC3)cc2)n1 |  |  | > 100 | 43.2 | 17.8 | 43.3 |  |
| Cc1noc(C)c1-c1cnc(N)c(Oc2ccc(C(=O)N3CCN(C)CC3)cc2)n1 | 0.189 | 0.143 | 7.69 | 17.6 | 8.03 | 21.5 |  |
| Cn1cc(-c2cnc(N)c(Oc3ccc(C(=O)Nc4cc(Cl)ccn4)cc3)n2)cn1 |  |  | 26.6 | > 100 | 40.8 | 47.9 |  |
| Cc1noc(C)c1-c1cnc(N)c(Oc2ccc(C(=O)Nc3cccc(Cl)n3)cc2)n1 |  |  | 39.3 | 35.7 | 25.5 | 64.1 |  |
| Cc1noc(C)c1-c1cnc(N)c(Oc2ccc(C(=O)Nc3ncccc3Cl)cc2)n1 |  |  | 14.8 | 27.2 | 31.9 | 45.6 |  |
| Cc1noc(C)c1-c1cnc(N)c(Oc2ccc(C(=O)Nc3cccc(Cl)c3)cc2)n1 | 0.152 | 0.09 | 1.64 | 7.3 | 1.34 | 11.5 | inhibition (Aurora kinase B [3]): Dose-dependent effect; inhibition [4]: Dose-dependent effect; Activity (HeLa [5]): 21%; Activity (HeLa [6]): 30.1%; Activity (HeLa [7]): 34.9%; Activity (HeLa [8]): Active; Activity (HeLa [9]): Active; Activity (HeLa [10]): Dose-dependent effect |
| O=C(Nc1c[nH]nc1-c1nc2ccc(CN3CCOCC3)cc2[nH]1)NC1CC1 [AT-9283] |  |  |  |  |  |  | IC50 (Aurora kinase B [11]): 0.03 µM |
| Cn1cc(-c2cnc(N)c(Oc3ccc(C(=O)Nc4ccc(Cl)cc4)cc3)n2)cn1 | 0.175 | 0.19 | 3.08 | 11.9 | 3.44 | 35.8 |  |
| Cn1cc(-c2cnc(N)c(Oc3ccc(C(=O)Nc4cccc(Cl)c4)cc3)n2)cn1 | 0.272 | 0.658 | 24.5 | 21.2 | 4.46 | 21.7 |  |
| Cc1noc(C)c1-c1cnc(N)c(Oc2ccc(C(=O)Nc3ccccc3)cc2)n1 | 0.538 | 0.22 | 5.74 | 11.8 | 10.5 | 26.6 |  |
| Cn1cc(-c2cnc(N)c(Oc3ccc(C(=O)Nc4cccc(Cl)n4)cc3)n2)cn1 |  |  | 48.6 | 44.2 | 38.2 | 54.8 |  |
| Cc1noc(C)c1-c1cnc(N)c(Oc2ccc(C(=O)NC3CCCCC3)cc2)n1 | 0.32 | 0.23 | 21.6 | 5.42 | 26.1 | 40.4 |  |
| Cc1noc(C)c1-c1cnc(N)c(Sc2ccc(C(=O)Nc3ccc(Cl)cc3)cc2)n1 |  |  | 49.2 | 45.2 | 38.4 | > 100 |  |
| CCCNC(=O)c1ccc(Oc2nc(-c3c(C)noc3C)cnc2N)cc1 |  |  | 17.5 | 6.88 | 32.1 | 47.8 |  |
| Cn1cc(-c2cnc(N)c(NCc3ccc(C(=O)Nc4ccc(Cl)cc4)cc3)n2)cn1 |  |  | 43.6 | 20.1 | 42.1 | > 100 |  |
| Cc1noc(C)c1-c1cnc(N)c(NCc2ccc(C(=O)Nc3ccc(Cl)cc3)cc2)n1 |  |  | > 100 | > 100 | > 100 | > 100 |  |
| Cc1cc(Nc2cc(N3CCN(C)CC3)nc(Sc3ccc(NC(=O)C4CC4)cc3)n2)n[nH]1 [TOZASERTIB] |  |  | 13.6 | 12.8 | 9.5 | 14.5 | Activity (HeLa [7]): 36% |
| Cn1cc(-c2cnc(N)c(Sc3ccc(C(=O)Nc4ccc(Cl)cc4)cc3)n2)cn1 |  |  | > 100 | > 100 | 42.7 | > 100 |  |
| Cc1noc(C)c1-c1cnc(N)c(Oc2ccc(C(=O)NC3CCCC3)cc2)n1 |  |  | 25.2 | 12.8 | 9.97 | 57.6 |  |
| Cc1noc(C)c1-c1cnc(N)c(Oc2ccc(C(=O)N3CCOCC3)cc2)n1 | 0.36 | 0.172 | 10.2 | 15.4 | 14.1 | 27.2 |  |
| Cc1noc(C)c1-c1cnc(N)c(Oc2ccc(C(=O)Nc3ccc(Cl)cn3)cc2)n1 |  |  | 9.18 | 35.6 | 19.2 | 45.6 |  |
| Cn1cc(-c2cnc(N)c(Oc3ccc(C(=O)Nc4ccccc4Cl)cc3)n2)cn1 |  |  | 41.4 | 66.9 | 73 | 44.8 |  |
| Cn1cc(-c2cnc(N)c(Oc3ccc(C(=O)Nc4ccc(Cl)cn4)cc3)n2)cn1 |  |  | 6.16 | 24.2 | 21.5 | 22.2 |  |
| Cn1cc(-c2cnc(N)c(Oc3ccc(C(=O)Nc4ncccc4Cl)cc3)n2)cn1 |  |  | 16.5 | 21.7 | 36.1 | 37.6 |  |
